In article PMC3389222 (Bioorganic & medicinal chemistry letters, 2012):
Read-outs that look alike come from different tables or passages of the source.

Experiments:
HCV 1b replicon = HCV 1b replicon system, block of HCV replication; format: cell-based; conditions: for EC90: read-out: HCV Replicon EC90
[1] = Stability in human liver microsomes; format: in vitro ADME; conditions: for Elimination rate constant (k): 1 μM compound, 1 mg/mL microsomal protein; for microsomal CLint at 1 μM: human
How it was run: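 Test compound incubated with human liver microsomes in potassium phosphate buffer. Samples taken at 5, 15, 30 and 60 min and analysed by LC-MS/MS. The elimination rate constant (k) was determined, and half-life (t1/2) and intrinsic clearance (CLint) were calculated from k.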

HCV [2] = conditions: cited from earlier work
HCV [3] = conditions: read-out: in vitro potency (EC50); cited from earlier work
[4] = Cytotoxicity in CEM cells; format: cell-based; conditions: human
PBM cells [5] = assay: Cytotoxicity in PBM cells
PBM cells [6] = tested on: PBM cells
[7] = Hepatitis C virus, read-out: HCV Replicon EC50
[8] = Hepatitis C virus, read-out: HCV Replicon EC50, HCV 1b replicon system

Row | SMILES | EC50 (HCV 1b replicon; [7]) | EC90 (HCV 1b replicon; Hepatitis C virus) | EC50 (HCV 1b replicon; [8]) | also measured
1 | COC(=O)N[C@H](C(=O)N1C[C@H](n2cc(-c3ccccc3)nn2)C[C@H]1c1ncc(-c2ccc(-c3ccc(-c4cnc([C@@H]5C[C@@H](n6cc(-c7ccccc7)nn6)CN5C(=O)[C@@H](NC(=O)OC)C(C)C)[nH]4)cc3)cc2)[nH]1)C(C)C [Compound 11] | 2.7 nM | 9.2 nM | – | –
2 | COC(=O)N[C@H](C(=O)N1C[C@H](N=[N+]=[N-])C[C@H]1c1nc(Cl)c(-c2ccc(-c3ccc(-c4[nH]c([C@@H]5C[C@@H](N=[N+]=[N-])CN5C(=O)[C@@H](NC(=O)OC)C(C)C)nc4Cl)cc3)cc2)[nH]1)C(C)C [Compound 15] | 0.0047 nM | 0.0096 nM | – | –
3 | COC(=O)N[C@H](C(=O)N1C[C@@H](n2cc(C(=O)OC)nn2)C[C@H]1c1ncc(-c2ccc(-c3ccc(-c4cnc([C@@H]5C[C@H](n6cc(C(=O)OC)nn6)CN5C(=O)[C@@H](NC(=O)OC)C(C)C)[nH]4)cc3)cc2)[nH]1)C(C)C [Compound 14] | > 10 nM | > 10 nM | – | –
4 | COC(=O)N[C@H](C(=O)N1C[C@@H](N=[N+]=[N-])C[C@H]1c1ncc(-c2ccc(-c3ccc(-c4cnc([C@@H]5C[C@H](N=[N+]=[N-])CN5C(=O)[C@@H](NC(=O)OC)C(C)C)[nH]4)cc3)cc2)[nH]1)C(C)C [Compound 9] | – | 0.0352 nM | 0.023 nM | –
5 | COC(=O)N[C@H](C(=O)N1CCC[C@H]1c1ncc(-c2ccc(-c3ccc(-c4cnc([C@@H]5CCCN5C(=O)[C@@H](NC(=O)OC)C(C)C)[nH]4)cc3)cc2)[nH]1)C(C)C [BMS-790052] | – | – | 0.0042 ± 0.0015 nM | Elimination rate constant (k) [1]: 0.012; viral load decline (HCV [2]; after a single 100 mg dose): ≈ 3.3 log10; toxicity after single dose (HCV [2]; single 100 mg dose): no signs of toxicity; EC50 (HCV [3]): ≤ 0.05 nM
6 | COC(=O)N[C@H](C(=O)N1CCC[C@H]1c1nc(Cl)c(-c2ccc(-c3ccc(-c4[nH]c([C@@H]5CCCN5C(=O)[C@@H](NC(=O)OC)C(C)C)nc4Cl)cc3)cc2)[nH]1)C(C)C [Compound 5b] | – | – | 0.0064 ± 0.003 nM | Elimination rate constant (k) [1]: 0.0058; microsomal CLint at 1 μM [1]: < 8.6 µL/min/mg
7 | COC(=O)N[C@H](C(=O)N1CCC[C@H]1c1nc(-c2ccccc2)c(-c2ccc(-c3ccc(-c4[nH]c([C@@H]5CCCN5C(=O)[C@@H](NC(=O)OC)C(C)C)nc4-c4ccccc4)cc3)cc2)[nH]1)C(C)C [Compound 6] | – | – | 0.2 nM | –
8 | COC(=O)N[C@H](C(=O)N1CCC[C@H]1c1nc(-c2cccs2)c(-c2ccc(-c3ccc(-c4[nH]c([C@@H]5CCCN5C(=O)[C@@H](NC(=O)OC)C(C)C)nc4-c4cccs4)cc3)cc2)[nH]1)C(C)C [Compound 8] | – | – | 0.1 nM | –
9 | COC(=O)N[C@H](C(=O)N1C[C@@H](n2cc(-c3ccccc3)nn2)C[C@H]1c1ncc(-c2ccc(-c3ccc(-c4cnc([C@@H]5C[C@H](n6cc(-c7ccccc7)nn6)CN5C(=O)[C@@H](NC(=O)OC)C(C)C)[nH]4)cc3)cc2)[nH]1)C(C)C [Compound 13] | – | > 10 nM | – | CC50 [4]: > 100000 nM
10 | COC(=O)N[C@H](C(=O)N1CCC[C@H]1c1ncc(-c2ccc(-c3ccc(-c4[nH]c([C@@H]5CCCN5C(=O)[C@@H](NC(=O)OC)C(C)C)nc4F)cc3)cc2)[nH]1)C(C)C [Compound 5e] | – | – | 0.0144 ± 0.004 nM | –
11 | COC(=O)N[C@H](C(=O)N1C[C@H](n2cc(C(=O)OC)nn2)C[C@H]1c1ncc(-c2ccc(-c3ccc(-c4cnc([C@@H]5C[C@@H](n6cc(C(=O)OC)nn6)CN5C(=O)[C@@H](NC(=O)OC)C(C)C)[nH]4)cc3)cc2)[nH]1)C(C)C [Compound 12] | 0.0118 nM | 0.0428 nM | – | –
12 | COC(=O)N[C@H](C(=O)N1C[C@H](N=[N+]=[N-])C[C@H]1c1ncc(-c2ccc(-c3ccc(-c4cnc([C@@H]5C[C@@H](N=[N+]=[N-])CN5C(=O)[C@@H](NC(=O)OC)C(C)C)[nH]4)cc3)cc2)[nH]1)C(C)C [Compound 10] | – | 0.0542 ± 0.0341 nM | 0.0095 nM | EC50 (HCV 1b replicon; read-out: HCV Replicon EC50, HCV 1b replicon system): 0.0184 ± 0.0126 nM
13 | COC(=O)N[C@H](C(=O)N1CCC[C@H]1c1nc(-c2ccco2)c(-c2ccc(-c3ccc(-c4[nH]c([C@@H]5CCCN5C(=O)[C@@H](NC(=O)OC)C(C)C)nc4-c4ccco4)cc3)cc2)[nH]1)C(C)C [Compound 7] | – | – | 0.026 nM | –
14 | COC(=O)N[C@H](C(=O)N1C[C@@H](N=[N+]=[N-])C[C@H]1c1nc(Br)c(-c2ccc(-c3ccc(-c4[nH]c([C@@H]5C[C@H](N=[N+]=[N-])CN5C(=O)[C@@H](NC(=O)OC)C(C)C)nc4Br)cc3)cc2)[nH]1)C(C)C [Compound 19] | 0.0083 nM | 0.0553 nM | – | –
15 | COC(=O)N[C@H](C(=O)N1CCC[C@H]1c1nc(F)c(-c2ccc(-c3ccc(-c4[nH]c([C@@H]5CCCN5C(=O)[C@@H](NC(=O)OC)C(C)C)nc4F)cc3)cc2)[nH]1)C(C)C [Compound 5d] | – | – | 0.0068 ± 0.0033 nM | Elimination rate constant (k) [1]: 0.0056; microsomal CLint at 1 μM [1]: < 8.6 µL/min/mg; toxicity in primary human lymphocytes relative to reference compound 1 (PBM cells [5]): increased toxicity
16 | COC(=O)N[C@H](C(=O)N1C[C@H](N=[N+]=[N-])C[C@H]1c1nc(Br)c(-c2ccc(-c3ccc(-c4[nH]c([C@@H]5C[C@@H](N=[N+]=[N-])CN5C(=O)[C@@H](NC(=O)OC)C(C)C)nc4Br)cc3)cc2)[nH]1)C(C)C [Compound 17] | 0.0026 nM | 0.0216 nM | – | –
17 | COC(=O)N[C@H](C(=O)N1CCC[C@H]1c1nc(Br)c(-c2ccc(-c3ccc(-c4[nH]c([C@@H]5CCCN5C(=O)[C@@H](NC(=O)OC)C(C)C)nc4Br)cc3)cc2)[nH]1)C(C)C [Compound 5a] | – | – | 0.0059 ± 0.0039 nM | Elimination rate constant (k) [1]: 0.01
18 | COC(=O)N[C@H](C(=O)N1C[C@H](N=[N+]=[N-])C[C@H]1c1ncc(-c2ccc(-c3ccc(-c4[nH]c([C@@H]5C[C@@H](N=[N+]=[N-])CN5C(=O)[C@@H](NC(=O)OC)C(C)C)nc4Cl)cc3)cc2)[nH]1)C(C)C [Compound 16] | – | – | 0.0063 nM | –
19 | COC(=O)N[C@H](C(=O)N1CCC[C@H]1c1nc(I)c(-c2ccc(-c3ccc(-c4[nH]c([C@@H]5CCCN5C(=O)[C@@H](NC(=O)OC)C(C)C)nc4I)cc3)cc2)[nH]1)C(C)C [Compound 5c] | – | – | 0.0055 ± 0.0019 nM | Elimination rate constant (k) [1]: 0.018; toxicity in primary human lymphocytes relative to reference compound 1 (PBM cells [6]): increased toxicity
20 | COC(=O)N[C@H](C(=O)N1C[C@@H](N=[N+]=[N-])C[C@H]1c1nc(Cl)c(-c2ccc(-c3ccc(-c4[nH]c([C@@H]5C[C@H](N=[N+]=[N-])CN5C(=O)[C@@H](NC(=O)OC)C(C)C)nc4Cl)cc3)cc2)[nH]1)C(C)C [Compound 18] | 0.0112 nM | 0.0746 nM | – | –
